Laboratory results from ChEMBL document CHEMBL2021843, “Small peptide inhibitors of acetyl-peptide hydrolase having an uncommon mechanism of inhibition and a stable bent conformation” (J Med Chem, 2012).
Blank lines part the entries; values can stand above or below the molecule they belong to. Activity calls are given as the source filed them. The calls are words filed in the database; no cut-off is given here.

Legend:
[1] = target: T1, Acylamino-acid-releasing enzyme (Sus scrofa) (UniProt P19205); conditions: 50 uM
T1 sequence (whole entry): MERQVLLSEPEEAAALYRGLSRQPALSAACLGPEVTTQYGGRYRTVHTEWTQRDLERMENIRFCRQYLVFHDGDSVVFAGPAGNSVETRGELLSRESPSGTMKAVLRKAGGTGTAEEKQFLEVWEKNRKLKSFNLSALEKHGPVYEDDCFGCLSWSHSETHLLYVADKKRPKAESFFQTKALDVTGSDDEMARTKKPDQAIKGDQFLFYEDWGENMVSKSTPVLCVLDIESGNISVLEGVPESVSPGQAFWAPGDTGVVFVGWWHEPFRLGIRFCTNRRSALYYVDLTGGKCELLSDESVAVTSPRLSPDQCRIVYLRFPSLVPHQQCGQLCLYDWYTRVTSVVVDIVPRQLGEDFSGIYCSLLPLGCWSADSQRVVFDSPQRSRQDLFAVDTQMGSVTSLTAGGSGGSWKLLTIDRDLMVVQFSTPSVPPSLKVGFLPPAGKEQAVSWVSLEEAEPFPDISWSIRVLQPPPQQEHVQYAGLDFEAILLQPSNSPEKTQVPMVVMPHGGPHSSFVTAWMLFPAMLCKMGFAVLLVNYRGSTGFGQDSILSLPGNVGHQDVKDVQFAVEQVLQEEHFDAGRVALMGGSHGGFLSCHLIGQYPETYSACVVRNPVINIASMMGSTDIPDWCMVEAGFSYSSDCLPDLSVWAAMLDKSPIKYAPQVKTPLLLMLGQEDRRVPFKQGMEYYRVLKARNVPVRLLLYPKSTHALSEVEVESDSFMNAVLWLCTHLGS

HeLa [2] = test: Proapoptotic activity in human HeLa cells assessed as caspase 3-mediated hydrolysis of Ac-DEVD-AMC at 100 uM after 24 hrs by fluorimetry; type: functional, cell-based
Method in brief: (§1)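 Caspase 3 activity was measured fluorimetrically with a kit after 24 h exposure of HeLa or A375 cells to compound. It was expressed as fold increase over untreated culture. Data come from triplicate analyses in three experiments, given as means ± SD.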

[3] = Inhibition of subtilisin incubated for 30 mins prior to substrate addition by spectrophotometry
Method in brief: (§2)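 Panel of proteases tested up to a maximal 1000 μM inhibitor, each at its own pH: carboxypeptidase Y pH 7.0; chymotrypsin, elastase and trypsin pH 8.0; subtilisin and proteinase K pH 7.5. IC50 and maximal % inhibition were recorded.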

[4] = Inhibition of elastase incubated for 30 mins prior to substrate addition by spectrophotometry
Method in brief: as §2

[5] = Inhibition of trypsin incubated for 30 mins prior to substrate addition by spectrophotometry
Method in brief: as §2

[6] = Inhibition of proteinase K at 1 mM incubated for 30 mins prior to substrate addition by spectrophotometry
Method in brief: as §2

[7] = Inhibition of trypsin at 1 mM incubated for 30 mins prior to substrate addition by spectrophotometry
Method in brief: as §2

[8] = target: T2, Acylamino-acid-releasing enzyme (Homo sapiens) (UniProt P13798); test: Inhibition of APEH in human HeLa cells at 150 uM after 24 hrs; type: cell-based
T2 sequence (whole entry): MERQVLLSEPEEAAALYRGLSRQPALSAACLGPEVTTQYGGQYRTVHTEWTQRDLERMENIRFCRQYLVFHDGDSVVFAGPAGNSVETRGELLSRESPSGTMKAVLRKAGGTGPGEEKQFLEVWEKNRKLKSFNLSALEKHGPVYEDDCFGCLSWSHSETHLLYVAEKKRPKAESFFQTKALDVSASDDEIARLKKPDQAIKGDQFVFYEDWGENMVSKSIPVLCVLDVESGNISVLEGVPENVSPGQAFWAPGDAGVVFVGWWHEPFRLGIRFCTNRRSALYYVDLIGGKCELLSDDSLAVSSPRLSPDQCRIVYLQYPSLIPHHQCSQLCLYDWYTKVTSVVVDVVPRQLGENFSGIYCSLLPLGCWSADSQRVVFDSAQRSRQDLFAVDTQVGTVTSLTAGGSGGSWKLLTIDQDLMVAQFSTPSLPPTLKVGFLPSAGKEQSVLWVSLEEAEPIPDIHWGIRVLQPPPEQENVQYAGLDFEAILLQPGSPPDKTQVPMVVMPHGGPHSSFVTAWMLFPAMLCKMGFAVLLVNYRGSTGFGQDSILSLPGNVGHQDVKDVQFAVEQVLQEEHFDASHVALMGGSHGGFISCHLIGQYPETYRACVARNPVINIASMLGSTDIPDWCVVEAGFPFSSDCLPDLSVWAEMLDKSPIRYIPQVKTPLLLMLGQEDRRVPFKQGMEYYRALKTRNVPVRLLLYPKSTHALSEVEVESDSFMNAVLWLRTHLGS
Method in brief: (§3)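 Melanoma A375 and cervical HeLa cells were exposed for 24 h to peptide at 50, 100 or 150 μM. Data are means ± SD.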

[9] = target: T2, Acylamino-acid-releasing enzyme (Homo sapiens); test: Inhibition of APEH in human A375 cells after 24 hrs; type: cell-based; conditions: A-375
Method in brief: as §3

[10] = Inhibition of carboxypeptidase Y incubated for 30 mins prior to substrate addition by spectrophotometry
Method in brief: as §2

[11] = Inhibition of carboxypeptidase Y at 1 mM incubated for 30 mins prior to substrate addition by spectrophotometry
Method in brief: as §2

[12] = target: T1, Acylamino-acid-releasing enzyme (Sus scrofa); conditions: 150 uM
A-375 [13] = test: Proapoptotic activity in human A375 cells assessed as caspase 3-mediated hydrolysis of Ac-DEVD-AMC at 100 uM after 24 hrs by fluorimetry; type: functional, cell-based
Method in brief: as §1

[14] = Inhibition of elastase at 1 mM incubated for 30 mins prior to substrate addition by spectrophotometry
Method in brief: as §2

HeLa [15] = test: Cytotoxicity against human HeLa cells assessed as LDH production after 24 hrs by spectrophotometry; type: functional, cell-based
Method in brief: (§4)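 LDH release into culture medium after 24 h exposure of HeLa or A375 cells to peptide (50, 100, 150 μM). Medium from untreated cultures served as control, and medium from cells exposed to 1% Triton X-100 served as the 100% release positive control. Data are means ± SD.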

[16] = target: T1, Acylamino-acid-releasing enzyme (Sus scrofa); conditions: 1 mM
A-375 [17] = test: Proapoptotic activity in human A375 cells assessed as caspase 3-mediated hydrolysis of Ac-DEVD-AMC at 150 uM after 24 hrs by fluorimetry; type: functional, cell-based
Method in brief: as §1

A-375 [18] = test: Cytotoxicity against human A375 cells assessed as LDH production at 50 to 150 uM after 24 hrs by spectrophotometry; type: functional, cell-based
Method in brief: as §4

[19] = Inhibition of proteinase K incubated for 30 mins prior to substrate addition by spectrophotometry
Method in brief: as §2

[20] = Inhibition of chymotrypsin at 1 mM incubated for 30 mins prior to substrate addition by spectrophotometry
Method in brief: as §2

[21] = target: T2, Acylamino-acid-releasing enzyme (Homo sapiens); test: Inhibition of APEH in human A375 cells at 150 uM after 24 hrs; type: cell-based; conditions: A-375
Method in brief: as §3

[22] = Inhibition of chymotrypsin incubated for 30 mins prior to substrate addition by spectrophotometry
Method in brief: as §2

HeLa [23] = test: Proapoptotic activity in human HeLa cells assessed as caspase 3-mediated hydrolysis of Ac-DEVD-AMC at 150 uM after 24 hrs by fluorimetry; type: functional, cell-based
Method in brief: as §1

HeLa [24] = test: Cytotoxicity against human HeLa cells assessed as LDH production at 50 to 150 uM after 24 hrs by spectrophotometry; type: functional, cell-based
Method in brief: as §4

[25] = Inhibition of subtilisin at 1 mM incubated for 30 mins prior to substrate addition by spectrophotometry
Method in brief: as §2

[26] = target: T1, Acylamino-acid-releasing enzyme (Sus scrofa); conditions: 50 to 100 uM
[27] = target: T2, Acylamino-acid-releasing enzyme (Homo sapiens); test: Inhibition of APEH in human HeLa cells after 24 hrs; type: cell-based
Method in brief: as §3

[28] = target: T3, Acylamino-acid-releasing enzyme (Sus scrofa, UniProt P19205); test: (§5) Inhibition of pig APEH using acetyl-Ala-pNA as substrate incubated for 2 mins prior to substrate addition by spectrophotometry
T3 sequence (P19205 whole entry): T1 sequence (whole entry)

[29] = target: T1, Acylamino-acid-releasing enzyme (Sus scrofa); test: as §5
HeLa [30] = test: Proapoptotic activity in human HeLa cells assessed as caspase 3-mediated hydrolysis of Ac-DEVD-AMC at 30 uM after 24 hrs by fluorimetry relative to untreated control; type: functional
Method in brief: as §1

HeLa [31] = test: Cytotoxicity against human HeLa cells assessed as LDH production at 100 uM after 24 hrs by spectrophotometry; type: functional
Method in brief: as §4

HeLa [32] = test: Proapoptotic activity in human HeLa cells assessed as caspase 3-mediated hydrolysis of Ac-DEVD-AMC at 50 uM after 24 hrs by fluorimetry relative to untreated control; type: functional
Method in brief: as §1

inhibition [1]: > 25% | IC50 [3]: > 1000 µM | IC50 [4]: > 1000 µM | IC50 [5]: > 1000 µM | Imax [6]: < 1% | Imax [7]: < 1% | Imax [8]: 80% | inhibition [9]: Dose-dependent effect | IC50 [10]: 210 µM | Imax [11]: 30% | Imax [12]: 72% | Imax [14]: < 1% | Imax [16]: 72% | IC50 [19]: > 1000 µM | Imax [20]: < 1% | Imax [21]: 50% | IC50 [22]: > 1000 µM | Imax [25]: < 1% | inhibition [26]: Active | inhibition [27]: Dose-dependent effect | IC50 [28]: 98 µM | Ki [28]: 24 µM
SMILES: CSCC[C@@H](NC(=O)[C@@H](CC(C)C)NC(=O)C(F)(F)F)C(=O)N1CCC[C@@H]1C(=O)N[C@H](Cc1cnc[nH]1)C(N)=O
Activity (HeLa [2]): Active | Activity (A-375 [13]): Active | Activity (HeLa [15]): inactive | Activity (A-375 [17]): Active | Activity (A-375 [18]): inactive | Activity (HeLa [23]): Active | Activity (HeLa [24]): inactive

inhibition [29]: inactive
SMILES: CSCC[C@@H](NC(=O)[C@@H](CC(C)C)NC(C)=O)C(=O)N1CCC[C@@H]1C(=O)N[C@H](Cc1cnc[nH]1)C(N)=O

SMILES: CC[C@@H](C)[C@@H](O)[C@H](C)C(=O)[C@H](C)/C=C(\C)C[C@H](C)[C@@H]1OC(=O)[C@H]1CC [EBELACTONE B]
fold change (FC) (HeLa [30]): 5 | Activity (HeLa [31]): 28% | fold change (FC) (HeLa [32]): 5 | Activity (HeLa [15]): Dose-dependent effect

inhibition [29]: inactive
SMILES: CSCC[C@@H](NC(=O)[C@H](N)CC(C)C)C(=O)N1CCC[C@@H]1C(=O)N[C@H](Cc1cnc[nH]1)C(N)=O

SMILES: CSCC[C@@H](NC(=O)[C@@H](CC(C)C)NC(=O)C(F)(F)F)C(=O)N1CCC[C@@H]1C(=O)N[C@H](CC(=O)O)C(N)=O
Activity (HeLa [15]): inactive
